pIC50: −log10 of the molar value. The source made the active and inactive calls. The calls are words filed in the database; no cut-off is given here.
What was measured:
Plasmodium falciparum [1] = assay: Antimalarial activity against asexual blood stages of Plasmodium falciparum Dd2 infected in human erythrocytes incubated for 3 days by ELISA; type: functional, organism-based; conditions: Dd2, 72 h
Outline: (§1)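 Asexual blood-stage P. falciparum cultured in human erythrocytes; growth measured by HRP2 double-site sandwich ELISA. IC50 values are the mean of two independent double determinations.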

Plasmodium falciparum [2] = assay: Antimalarial activity against asexual blood stages of Plasmodium falciparum 3D7 infected in human erythrocytes incubated for 3 days by ELISA; type: functional, organism-based; conditions: 3D7, 72 h; outline: as §1
[3] = biological target: T1, 1-deoxy-D-xylulose 5-phosphate reductoisomerase, apicoplastic (Plasmodium falciparum (isolate 3D7)) (UniProt Q8IKG4); assay: Inhibition of recombinant Plasmodium falciparum IspC expressed in Escherichia coli using 1-deoxy-D-xylulose 5-phosphate as substrate preincubated for 2 days followed by substrate addition in presence of Tris HCL at pH 7.6 by photometric assay
T1 sequence (whole entry): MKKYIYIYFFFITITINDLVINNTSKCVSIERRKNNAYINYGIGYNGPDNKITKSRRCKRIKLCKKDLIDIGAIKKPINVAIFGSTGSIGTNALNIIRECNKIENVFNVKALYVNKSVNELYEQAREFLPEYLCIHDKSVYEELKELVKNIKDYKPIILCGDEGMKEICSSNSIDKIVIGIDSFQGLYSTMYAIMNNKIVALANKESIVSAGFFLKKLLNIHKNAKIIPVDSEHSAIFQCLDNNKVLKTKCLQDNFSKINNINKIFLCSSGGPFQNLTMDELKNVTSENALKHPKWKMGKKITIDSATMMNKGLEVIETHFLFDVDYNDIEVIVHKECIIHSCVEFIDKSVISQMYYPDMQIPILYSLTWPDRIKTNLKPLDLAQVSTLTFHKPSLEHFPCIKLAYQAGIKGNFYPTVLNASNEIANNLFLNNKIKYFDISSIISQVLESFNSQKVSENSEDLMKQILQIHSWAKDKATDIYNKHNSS
Outline: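 Racemate or single enantiomer (0.6–0.7 mM) held in 100 mM Tris-HCl pH 7.6 with 0.02% NaN3 at 22–23 °C. Aliquots taken at 0, 24 and 48 h and frozen at −80 °C. All aliquots then assayed in parallel for IC50 against P. falciparum IspC: 340 nm NADPH read-out with 0.5 mM DXP.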

[4] = biological target: T1, 1-deoxy-D-xylulose 5-phosphate reductoisomerase, apicoplastic (Plasmodium falciparum (isolate 3D7)); assay: Inhibition of recombinant Plasmodium falciparum IspC expressed in Escherichia coli using 1-deoxy-D-xylulose 5-phosphate as substrate preincubated for 7 days followed by substrate addition in presence of Tris HCL at pH 7.6 by photometric assay
Pseudomonas aeruginosa = assay: Antimicrobial activity against Pseudomonas aeruginosa ATCC 27853 incubated for 18 hrs by microbroth dilution assay; type: functional; conditions: ATCC 27853, 18 h
Escherichia coli [5] = assay: Antimicrobial activity against Escherichia coli ATCC BAA 2469 incubated for 18 hrs by microbroth dilution assay; type: functional; conditions: ATCC BAA 2469, 18 h
[6] = test system: Mycobacterium tuberculosis; assay: Antimycobacterial activity against Mycobacterium tuberculosis H37Rv incubated for 5 days by resazurin dye based assay; type: functional; conditions: 120 h
Escherichia coli [7] = assay: Antimicrobial activity against Escherichia coli ATCC 25922 incubated for 18 hrs by microbroth dilution assay; type: functional; conditions: ATCC 25922, 18 h
Acinetobacter baumannii [8] = assay: Antimicrobial activity against Acinetobacter baumannii ATCC BAA 1605 incubated for 18 hrs by microbroth dilution assay; type: functional; conditions: ATCC BAA 1605, 18 h
Klebsiella pneumoniae [9] = assay: Antimicrobial activity against Klebsiella pneumoniae ATCC 700603 incubated for 18 hrs by microbroth dilution assay; type: functional; conditions: ATCC 700603, 18 h
Klebsiella pneumoniae [10] = assay: Antimicrobial activity against Klebsiella pneumoniae ATCC 13883 incubated for 18 hrs by microbroth dilution assay; type: functional; conditions: ATCC 13883, 18 h
[11] = Apparent permeability in human Caco2 cells by LC-MS/MS analysis; type: ADME, cell-based; conditions: Caco-2
Outline: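 Compound applied to a polarized Caco2 monolayer. Concentrations measured over time by LC-MS/MS in donor medium, acceptor medium and cells; Papp calculated. Atenolol served as a reference compound.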

[12] = Stability of compound in pH 7.6 PBS buffer assessed as parent compound remaining incubated for 72 by HPLC analysis; type: physicochemical
Outline: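 Compound dissolved at 1 mg/mL in phosphate buffer pH 7.6 (Ph. Eur.) and shaken at room temperature for 72 h. Samples at 0, 1, 3, 6, 24 and 72 h (n = 3) run by C18 reversed-phase HPLC with an acetonitrile/water gradient containing 0.1% TFA. Decomposition taken from the loss of peak area at 254 nm.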

Acinetobacter baumannii [13] = assay: Antimicrobial activity against Acinetobacter baumannii ATCC BAA747 incubated for 18 hrs by microbroth dilution assay; type: functional; conditions: ATCC BAA747, 18 h
[14] = Selectivity index, ratio of IC50 for human HeLa cells to IC50 for Plasmodium falciparum 3D7; type: toxicity; conditions: read-out: Ratio IC50
Outline: (§2)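 Cytotoxicity on HeLa monolayers quantified spectrophotometrically, given as the mean of two independent double determinations. SI is HeLa IC50 divided by the P. falciparum 3D7 IC50.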

HeLa = assay: Cytotoxicity against human HeLa cells assessed as reduction in cell viability incubated for 24 hrs by neutral red assay; type: cell-based; outline: as §2

With `CN(O)C(=O)CS[C@H](c1ccccc1)P(=O)(O)O` the pIC50 (Plasmodium falciparum [1]) was less than 3.89, the pIC50 (Plasmodium falciparum [2]) was less than 3.89 and the inhibition [3] was “Active”. The inhibition [4] was “Active”.

With `CN(O)C(=O)CSC(c1ccccc1)P(=O)(O)O` (racemic) the MIC (Pseudomonas aeruginosa) was greater than 100 µM, the MIC (Escherichia coli [5]) was greater than 100 µM and the pIC50 (Plasmodium falciparum [1]) was 6.59. For the same compound, the pIC50 (Plasmodium falciparum [2]) was 6.72, the MIC [6] was greater than 100 µM and the MIC (Escherichia coli [7]) was greater than 100 µM. For the same compound, the MIC (Acinetobacter baumannii [8]) was greater than 100 µM, the MIC (Klebsiella pneumoniae [9]) was greater than 100 µM and the MIC (Klebsiella pneumoniae [10]) was greater than 100 µM. It also gave a Papp [11] of 0.14 ×10⁻⁶ cm/s, a Stability [12] greater than 95% and an MIC (Acinetobacter baumannii [13]) greater than 100 µM. It also gave a selectivity ratio [14] greater than 37000 and a pIC50 (HeLa) of less than 3.00.

In the case of `CN(O)C(=O)CS[C@@H](c1ccccc1)P(=O)(O)O`, the pIC50 (Plasmodium falciparum [1]) was 6.85, the pIC50 (Plasmodium falciparum [2]) was 7.06 and the inhibition [3] was “Active”. For the same compound, the inhibition [4] was “Active”.
